Experimental data published in ChEMBL document CHEMBL1134552, “Synthesis of cytotoxic 6E-hydroximino-4-ene steroids: structure/activity studies” (J Med Chem, 2001).
≈ marks a conversion by molar mass, not a printed value.

Legend:
Assay type in all cases: functional, cell-based
[1] = test system: P388; experiment: In vitro antitumor activity against P-388 tumor cells.; details: Mus musculus
In short: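 P-388 lymphoid neoplasm from DBA/2 mouse, grown in suspension in EMEM/neaa with 5% FCS. Seeded at 1×10^4 cells per well in 1 mL medium holding a range of sample concentrations, with drug-free controls, duplicate wells. Incubated 3 days at 37 °C, 5% CO2, 98% humidity. Cells counted by Coulter counter; IC50 read from dose–response curves of % growth versus untreated cultures.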

[2] = test system: HT-29; experiment: In vitro antitumor activity against HT-29 tumor cells.; details: Homo sapiens
In short: (§1)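 Adherent lines (human lung A-549, colon HT-29, MEL-28) grown in EMEM/neaa with 5% FCS. Cells plated at 1×10^4 per well in 1 mL medium containing graded sample concentrations, with drug-free growth controls, in duplicate. Incubated 3 days at 37 °C, 5% CO2. Stained with 0.1% crystal violet, or trypsinized and Coulter-counted. IC50 taken from dose–response curves of growth relative to controls.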

[3] = test system: A549; experiment: In vitro antitumor activity against A-549 tumor cells.; details: Homo sapiens; in short: as §1
[4] = test system: SK-MEL-28; experiment: In vitro antitumor activity against MEL-28 tumor cells.; details: Homo sapiens; in short: as §1

CC(C)CCCC(C)[C@H]1CCC2C3C/C(=N\O)C4=CC(=O)[C@H](O)C[C@]4(C)C3CC[C@@]21C (stereo partly specified)
IC50 [1]: 0.25 µg/mL (≈ 0.582 µM) | IC50 [2]: 0.25 µg/mL (≈ 0.582 µM) | IC50 [3]: 0.125 µg/mL (≈ 0.291 µM) | IC50 [4]: 0.125 µg/mL (≈ 0.291 µM)

CC(C)CCCC(C)[C@H]1CCC2C3C/C(=N\O)C4=CC(=O)[C@@H](O)C[C@]4(C)C3CC[C@@]21C (stereo partly specified)
IC50 [1]: 0.25 µg/mL (≈ 0.582 µM) | IC50 [2]: 0.25 µg/mL (≈ 0.582 µM) | IC50 [3]: 0.125 µg/mL (≈ 0.291 µM) | IC50 [4]: 0.125 µg/mL (≈ 0.291 µM)

CC(C)CCCC(C)[C@H]1CCC2C3C/C(=N\O)C4=CC=CC[C@]4(C)C3CC[C@@]21C (stereo partly specified)
IC50 [1]: 5 µg/mL (≈ 12.6 µM) | IC50 [2]: 5 µg/mL (≈ 12.6 µM) | IC50 [3]: 5 µg/mL (≈ 12.6 µM) | IC50 [4]: 5 µg/mL (≈ 12.6 µM)

CC(C)CCCC(C)[C@H]1CCC2C3C/C(=N\O)C4=CC(=O)C(O)=C[C@]4(C)C3CC[C@@]21C (stereo partly specified)
IC50 [1]: 0.5 µg/mL (≈ 1.17 µM) | IC50 [2]: 0.25 µg/mL (≈ 0.585 µM) | IC50 [3]: 0.125 µg/mL (≈ 0.292 µM) | IC50 [4]: 0.125 µg/mL (≈ 0.292 µM)

C[C@]12CCC(=O)C=C1/C(=N/O)CC1C2CC[C@@]2(C)C1CC[C@@H]2O (stereo partly specified)
IC50 [1]: 5 µg/mL (≈ 15.8 µM) | IC50 [2]: 5 µg/mL (≈ 15.8 µM) | IC50 [3]: 5 µg/mL (≈ 15.8 µM) | IC50 [4]: 5 µg/mL (≈ 15.8 µM)

CC(C)CCC[C@@H](C)C1CCC2C3C/C(=N\O)C4=C[C@@H](O)CC[C@]4(C)C3CC[C@@]21C (stereo partly specified)
IC50 [1]: 10 µg/mL (≈ 24.1 µM) | IC50 [2]: 10 µg/mL (≈ 24.1 µM) | IC50 [3]: 10 µg/mL (≈ 24.1 µM) | IC50 [4]: 10 µg/mL (≈ 24.1 µM)

CC(C)CCCC(C)[C@H]1CCC2C3C/C(=N\O)C4=C[C@@H](O)[C@@H](O)C[C@]4(C)C3CC[C@@]21C (stereo partly specified)
IC50 [1]: 1.25 µg/mL (≈ 2.9 µM) | IC50 [2]: 1.25 µg/mL (≈ 2.9 µM) | IC50 [3]: 1.25 µg/mL (≈ 2.9 µM) | IC50 [4]: 1.25 µg/mL (≈ 2.9 µM)

C[C@]12CCC(=O)C=C1/C(=N/O)CC1C2CC[C@]2(C)C(=O)CCC12 (stereo partly specified)
IC50 [1]: 5 µg/mL (≈ 15.9 µM) | IC50 [2]: 5 µg/mL (≈ 15.9 µM) | IC50 [3]: 5 µg/mL (≈ 15.9 µM) | IC50 [4]: 5 µg/mL (≈ 15.9 µM)

CC(C)CCCC(C)[C@H]1CCC2C3C/C(=N\O)C4=CC(=O)CC[C@]4(C)C3CC[C@@]21C (stereo partly specified)
IC50 [1]: 1.25 µg/mL (≈ 3.02 µM) | IC50 [2]: 1.25 µg/mL (≈ 3.02 µM) | IC50 [3]: 1.25 µg/mL (≈ 3.02 µM) | IC50 [4]: 2.5 µg/mL (≈ 6.04 µM)

CC(C)CCCC(C)[C@H]1CCC2C3C/C(=N\O)C4=C[C@H](O)[C@H](O)C[C@]4(C)C3CC[C@@]21C (stereo partly specified)
IC50 [1]: 1.25 µg/mL (≈ 2.9 µM) | IC50 [2]: 1.25 µg/mL (≈ 2.9 µM) | IC50 [3]: 1.25 µg/mL (≈ 2.9 µM) | IC50 [4]: 1.25 µg/mL (≈ 2.9 µM)

CC(C)[C@H](C)[C@@]1(C)C[C@@H]1[C@@H](C)C1CCC2C3C/C(=N\O)C4=CC(=O)CC[C@]4(C)C3CC[C@@]21C (stereo partly specified)
IC50 [1]: 5 µg/mL (≈ 11 µM) | IC50 [2]: 5 µg/mL (≈ 11 µM) | IC50 [3]: 5 µg/mL (≈ 11 µM) | IC50 [4]: 5 µg/mL (≈ 11 µM)

CC[C@H](CCC(C)[C@H]1CCC2C3C/C(=N\O)C4=CC(=O)CC[C@]4(C)C3CC[C@@]21C)C(C)C (stereo partly specified)
IC50 [1]: 10 µg/mL (≈ 22.6 µM) | IC50 [2]: 10 µg/mL (≈ 22.6 µM) | IC50 [3]: 10 µg/mL (≈ 22.6 µM) | IC50 [4]: 10 µg/mL (≈ 22.6 µM)

CC(C)[C@H](C)[C@@]1(C)C[C@@H]1[C@@H](C)C1CCC2C3C/C(=N\O)C4=C[C@@H](O)CC[C@]4(C)C3CC[C@@]21C (stereo partly specified)
IC50 [1]: 10 µg/mL (≈ 21.9 µM) | IC50 [2]: 10 µg/mL (≈ 21.9 µM) | IC50 [3]: 10 µg/mL (≈ 21.9 µM) | IC50 [4]: 10 µg/mL (≈ 21.9 µM)

C[C@@]12CCCC1C1C/C(=N\O)C3=CC(=O)CC[C@]3(C)C1CC2 (stereo partly specified)
IC50 [1]: 5 µg/mL (≈ 16.6 µM) | IC50 [2]: 5 µg/mL (≈ 16.6 µM) | IC50 [3]: 5 µg/mL (≈ 16.6 µM) | IC50 [4]: 5 µg/mL (≈ 16.6 µM)
